28 molecules from ChEMBL document CHEMBL1131384, “Synthesis and structure-activity relationships of potent and orally active 5-HT4 receptor antagonists: indazole and benzimidazolone derivatives” (J Med Chem, 1998) can be followed below.

What is called pKb is the Kb on a negative log10 scale, so that one unit is a factor of ten. Low values mean a large Kb, high ones a small Kb. The pKi is the Ki on a negative log10 scale, so that one unit is a factor of ten. A high value points to a small Ki.

Chain of 5-hydroxytryptamine receptor 4 (Rattus norvegicus) (Q62758 whole entry): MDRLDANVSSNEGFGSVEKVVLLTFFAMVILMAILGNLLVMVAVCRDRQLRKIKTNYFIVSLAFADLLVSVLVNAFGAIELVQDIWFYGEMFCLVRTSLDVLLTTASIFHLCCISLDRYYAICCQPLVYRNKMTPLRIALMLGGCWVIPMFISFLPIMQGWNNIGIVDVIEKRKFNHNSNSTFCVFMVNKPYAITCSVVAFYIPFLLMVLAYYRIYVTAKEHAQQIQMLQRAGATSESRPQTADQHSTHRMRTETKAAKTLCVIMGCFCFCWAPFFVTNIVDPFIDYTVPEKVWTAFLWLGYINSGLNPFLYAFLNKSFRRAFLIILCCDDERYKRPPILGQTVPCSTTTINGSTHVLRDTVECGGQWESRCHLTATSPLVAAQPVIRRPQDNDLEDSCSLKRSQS

One experiment deals with 5-hydroxytryptamine receptor 4 (Rattus norvegicus) (UniProt Q62758). The experiment in a line: Antagonistic activity by ability to block serotonin induced relaxation (mediated by activation of 5-hydroxytryptamine 4 receptor) in carbamylcholine (10e-6 M) contracted esophagus at a concentration of 10e-6 M. It is filed as functional, tissue-based. In short, it runs like this:
(§1)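 Isolated rat esophagus precontracted with carbamylcholine (10^-6 M). Tissue was challenged with serotonin (1 µM) in the presence of the antagonist at a given concentration or of vehicle. Relaxation was recorded as % relaxation to 10^-6 M 5-HT, given as mean ± SEM with the number of determinations.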
Consider `CC(=O)NC1CCN(CCNC(=O)c2nn(C(C)C)c3ccccc23)CC1`, for which the Relaxation was determined as 6.8%. On to `CC(C)n1nc(C(=O)NCCN2CCC(N)CC2)c2ccccc21`, for which the Relaxation came out at 36.8%.

As for `CCCn1cc(C(=O)NC2CC3CCC(C2)N3C)c2ccccc21` (centres undefined), the Relaxation was determined as 34.3%. On the same count and under the same terms, the same measure for `CN1C2CCC1CC(NC(=O)n1c(=O)n(C)c3ccccc31)C2` (centres undefined): 7.3%. Still for that read-out and setting: the same measure for `CCC(C)n1cc(C(=O)NC2CC3CCC(C2)N3C)c2ccccc21` (centres undefined): 57.8%; for `CC(C)n1nc(C(=O)NC2CCN(CCCCCc3ccccc3)CC2)c2ccccc21`: 43.7%; for `CC(C)n1nc(C(=O)NCCN2CCCC2)c2ccccc21`: 4.3%. On the same count and under the same terms, the figure for `CCn1nc(C(=O)NC2CC3CCC(C2)N3C)c2ccccc21` (centres undefined) is 6.7%. The molecule `CC(C)n1nc(C(=O)NC2CCN(CCc3ccccc3)CC2)c2ccccc21` registered a Relaxation of 1.3%.

On to `CC(C)n1nc(C(=O)NCCN2CCN(C(=O)c3ccccc3)CC2)c2ccccc21`, for which the Relaxation came out at 19.8%. Molecule `CC(C)n1cc(C(=O)NC2CC3CCC(C2)N3C)c2ccccc21` (centres undefined) had a Relaxation of 25.3%.

Consider `CN1[C@@H]2CC[C@H]1C[C@@H](OC(=O)c1c[nH]c3ccccc13)C2`, for which the Relaxation was 33.9%.

As for `CC(C)n1nc(C(=O)NC2CCN(CCCCc3ccccc3)CC2)c2ccccc21`, the Relaxation was found to be 4%. With `CCn1cc(C(=O)NC2CC3CCC(C2)N3C)c2ccccc21` (centres undefined), the Relaxation worked out at 44.8%. The molecule `CC(C)n1nc(C(=O)NCCN2CCCCCC2)c2ccccc21` showed a Relaxation of 4.8%.

Molecule `CC(C)n1nc(C(=O)NC2CCNCC2)c2ccccc21` yielded a Relaxation of 32%. In the case of `CC(C)n1nc(C(=O)NCCN2CCC(NC(=O)Nc3ccccc3)CC2)c2ccccc21`, the Relaxation stood at 11%. On the same count and under the same terms, the same measure for `CC(C)n1nc(C(=O)NCCN2CCc3ccccc3C2)c2ccccc21`: 20.3%; for `CC(C)n1nc(C(=O)NCCN2CCN(Cc3ccccc3)CC2)c2ccccc21`: 9.1%; for `CCCn1nc(C(=O)NC2CC3CCC(C2)N3C)c2ccccc21` (centres undefined): 2.5%. The molecule `CN1C2CCC1CC(NC(=O)c1cn(C)c3ccccc13)C2` (centres undefined) displayed a Relaxation of 47.3%. Take `CCCn1c(=O)n(C(=O)NC2CC3CCC(C2)N3C)c2ccccc21` (centres undefined): the Relaxation came out at 4.3%.

Molecule `CC(C)n1nc(C(=O)NCCN2CCC(NC(=O)NCc3ccccc3)CC2)c2ccccc21` showed a Relaxation of 3.3%.

The next experiment shares this target. In words: Antagonistic activity evaluated by ability to block serotonin induced relaxation (mediated by activation of 5-hydroxytryptamine 4 receptor) in carbamylcholine (10e-6 M) contracted esophagus at a concentration of 10e-5 M. It counts as functional, tissue-based. In a few lines: as §1
`CN1C2CCCC1CC(NC(=O)c1nn(C)c3ccccc13)C2` (centres undefined) registered a Relaxation of 21%. Molecule `CN1C2CCC1CC(NC(=O)c1cccc3ccccc13)C2` (centres undefined) gave a Relaxation of 76.5%. Still for that read-out and setting: the figure for `CN1[C@@H]2CC[C@H]1C[C@@H](OC(=O)c1c[nH]c3ccccc13)C2` is 26.4%. Turning to `CN1C2CCC1CC(NC(=O)c1n[nH]c3ccccc13)C2` (centres undefined), the Relaxation came to 50.5%.

For another experiment, the target named is T1, Adrenergic receptor alpha-1 (Rattus norvegicus) (UniProt P15823+P23944+P43140). The experiment in a line: Binding affinity for Alpha-1 adrenergic receptor in rat aorta determined by block of norepinephrine induced contraction of rat aorta. It counts as tissue-based.
Turning to `CC(C)n1nc(C(=O)NC2CCN(CCc3ccccc3)CC2)c2ccccc21`, the pKb came out at 7.68.

Turning to `CC(C)n1nc(C(=O)NC2CCN(CCCCc3ccccc3)CC2)c2ccccc21`, the pKb is 5.6.

The target in another experiment is T1, Adrenergic receptor alpha-1 (Rattus norvegicus). In words: Affinity for the alpha-1 adrenergic receptor determined by the displacement of [3H]prazosin from rat whole brain tissue. It counts as tissue-based. Background: Loss of bound radioactivity is the signal in a displacement assay; it reports binding, not function.
In turn, `CC(=O)NC1CCN(CCNC(=O)c2nn(C(C)C)c3ccccc23)CC1` showed a negative-log Ki (pKi) of under 4. `CC(C)n1nc(C(=O)NCCN2CCCC2)c2ccccc21`: the pKi is under 4.

`CC(C)n1nc(C(=O)NCCN2CCCCCC2)c2ccccc21` showed a pKi of 5.

Another experiment has as its target 5-hydroxytryptamine receptor 4 (Rattus norvegicus) (UniProt Q62758). In words: Antagonistic activity evaluated by ability to block serotonin induced relaxation (mediated by activation of 5-hydroxytryptamine 4 receptor) in carbamylcholine (10e-6 M) contracted esophagus at a concentration of 10e-8 M. It is filed as functional, tissue-based. In short, it runs like this:
as §1
`CC(=O)NC1CCN(CCNC(=O)c2nn(C(C)C)c3ccccc23)CC1` showed a Relaxation of 51.3%.

For another experiment the target is unchanged. In words: Antagonistic activity evaluated by ability to block serotonin induced relaxation via 5-hydroxytryptamine 4 receptor) in carbamylcholine (10e-6 M) contracted esophagus at a concentration of 0.1 mg/kg (p.o.). It counts as functional, organism-based. Further details: dose 0.1 mg/kg. In short, it runs like this: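 Rats were dosed with the antagonist by oral gavage. Esophagus was removed 3 h after dosing and challenged ex vivo with serotonin. Read-out was % relaxation of the carbamylcholine-contracted tissue to 10^-6 M 5-HT, given as mean ± SEM with the number of determinations.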
As to `CC(=O)NC1CCN(CCNC(=O)c2nn(C(C)C)c3ccccc23)CC1`, the Relaxation is 19.1%.

As for `CC(C)n1nc(C(=O)NCCN2CCC(N)CC2)c2ccccc21`, the Relaxation turned out to be 41%. Still for that read-out and setting: the same measure for `CC(C)n1nc(C(=O)NCCN2CCCC2)c2ccccc21`: 51%; for `CC(C)n1nc(C(=O)NCCN2CCCCCC2)c2ccccc21`: 52%. With `CC(C)n1nc(C(=O)NCCN2CCC(NC(=O)Nc3ccccc3)CC2)c2ccccc21`, the Relaxation came out at 33.7%.

`CC(C)n1nc(C(=O)NCCN2CCc3ccccc3C2)c2ccccc21` showed a Relaxation of 41%.

`CC(C)n1nc(C(=O)NCCN2CCC(NC(=O)NCc3ccccc3)CC2)c2ccccc21`: the Relaxation stood at 30%.

A further experiment shares this target. In words: Antagonistic activity evaluated by ability to block serotonin induced relaxation (via 5-hydroxytryptamine 4 receptor) in carbamylcholine (10e-6 M) contracted esophagus at a concentration of 3*10e-8 M. It is filed as functional. In short, it runs like this: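 Isolated rat esophagus precontracted with carbamylcholine (10^-6 M), then challenged with serotonin (1 μM) in the presence of antagonist at the stated concentration or vehicle. Read-out is % relaxation to serotonin, given as mean ± SEM with the number of determinations.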
For `CC(=O)NC1CCN(CCNC(=O)c2nn(C(C)C)c3ccccc23)CC1`, the Relaxation amounted to 33.5%. On to `CCC(C)n1nc(C(=O)NC2CC3CCC(C2)N3C)c2ccccc21` (centres undefined), for which the Relaxation amounted to 46.3%. Same read-out and setting: the figure for `CCn1c(=O)n(C(=O)NC2CC3CCC(C2)N3C)c2ccccc21` (centres undefined) is 37.5%; for `CCCn1c(=O)n(C(=O)NC2CC3CCC(C2)N3C)c2ccccc21` (centres undefined) it is 30.7%.
